Experimental data: ChEMBL document CHEMBL3112482, “Nonclassical antifolates, part 5. Benzodiazepine analogs as a new class of DHFR inhibitors: synthesis, antitumor testing and molecular modeling study” (Eur J Med Chem, 2014)

Experiments:
Assay type in all cases: functional
[1] = test system: HCT-15; assay: Growth inhibition of human HCT15 cells at 10 uM after 48 hrs; details: HCT-15, 48 h, read-out: GI
Outline: (§1)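 Single-dose primary screen in the NCI 60 human tumour cell line panel, run at the NCI facility. The panel covers nine subpanels: leukaemia, non-small cell lung, colon, CNS, melanoma, ovarian, renal, prostate and breast. Read-out was percent growth of treated cells, shown as a mean graph and reported as percent growth inhibition.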

[2] = test system: Cancer cell lines; assay: Ratio of 5-FU LC50 to compound LC50 for human colon cancer cells
Outline: (§2)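 Compounds passing the NCI single-dose primary screen were retested across the 60 human tumour cell lines (nine subpanels) over a 5-log dose range. GI50, TGI and LC50 were recorded for each cell line, with 5-fluorouracil run as the reference drug. Subpanel values for compound and 5-FU were then compared.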

[3] = test system: Cancer cell lines; assay: Ratio of 5-FU GI50 to compound GI50 for human prostate cancer cells; outline: as §2
[4] = test system: Cancer cell lines; assay: Ratio of 5-FU GI50 to compound GI50 for human ovarian cancer cells; outline: as §2
[5] = test system: Leukemia cell; assay: Ratio of 5-FU GI50 to compound GI50 for human leukemia cells; outline: as §2
[6] = Cytotoxicity against human non-small cell lung cancer cells at 10 uM after 48 hrs; details: Cancer cell lines; outline: as §1
[7] = test system: Melanoma cell; assay: Ratio of 5-FU TGI to compound TGI for human melanoma cells
[8] = Growth inhibition of human HOP92 cells at 10 uM after 48 hrs; details: HOP-92, 48 h, read-out: GI; outline: as §1
[9] = test system: HL-60(TB); assay: Growth inhibition of human HL-60(TB) cells at 10 uM after 48 hrs; details: HL-60, 48 h, read-out: GI
Outline: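 NCI 60-cell-line human tumour panel covering nine subpanels (leukaemia, non-small cell lung, colon, CNS, melanoma, ovarian, renal, prostate, breast), run at the NCI facility. Primary screen tested a single dose of each compound. Read-out was percent growth of treated cells versus untreated cells, reported from the mean graph as percentage growth inhibition.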

[10] = test system: Cancer cell lines; assay: Ratio of 5-FU LC50 to compound LC50 for human CNS cancer cells; outline: as §2
[11] = test system: 786-0; assay: Growth inhibition of human 786-0 cells at 10 uM after 48 hrs; details: 786-0, 48 h, read-out: GI; outline: as §1
[12] = test system: Cancer cell lines; assay: Ratio of 5-FU LC50 to compound LC50 for human prostate cancer cells; outline: as §2
[13] = test system: Cancer cell lines; assay: Ratio of 5-FU LC50 to compound LC50 for human non-small cell lung cancer cells; outline: as §2
[14] = test system: Cancer cell lines; assay: Ratio of 5-FU TGI to compound TGI for human renal cancer cells
[15] = test system: Cancer cell lines; assay: Ratio of 5-FU LC50 to compound LC50 for human breast cancer cells; outline: as §2
[16] = test system: Cancer cell lines; assay: Ratio of 5-FU TGI to compound TGI for human non-small cell lung cancer cells
[17] = test system: Cancer cell lines; assay: Ratio of 5-FU LC50 to compound LC50 for human renal cancer cells; outline: as §2
[18] = test system: Melanoma cell; assay: Ratio of 5-FU LC50 to compound LC50 for human melanoma cells; outline: as §2
[19] = test system: A549; assay: Growth inhibition of human A549 cells at 10 uM after 48 hrs; details: A549, 48 h, read-out: GI; outline: as §1
[20] = Cytotoxicity against human leukemia cells at 10 uM after 48 hrs; details: Leukemia cell
[21] = Cytotoxicity against human melanoma cells at 10 uM after 48 hrs; details: Melanoma cell; outline: as §1
[22] = test system: Cancer cell lines; assay: Ratio of 5-FU GI50 to compound GI50 for human breast cancer cells; outline: as §2
[23] = test system: Melanoma cell; assay: Ratio of 5-FU GI50 to compound GI50 for human melanoma cells; outline: as §2
[24] = test system: Cancer cell lines; assay: Ratio of 5-FU TGI to compound TGI for human colon cancer cells
[25] = test system: Leukemia cell; assay: Ratio of 5-FU LC50 to compound LC50 for human leukemia cells; outline: as §2
[26] = test system: Cancer cell lines; assay: Ratio of 5-FU GI50 to compound GI50 for human colon cancer cells; outline: as §2
[27] = read-out: LC50 (the source's name)

For `COc1cc(/C=C2\CCCC3=C(c4cc(OC)c(OC)c(OC)c4)Nc4ccccc4N=C32)cc(OC)c1OC`, the inhibition of growth at 10 µM [1] was 93.9%, the RatioLC50 [2] was 11 and the RatioGI50 [3] was 11. It also gave a RatioGI50 [4] of 11, a RatioGI50 [5] of 11 and a GI50 [6] of 2.8 µM. The TGI [6] was 28 µM, the CC50 [6, 27] was 73.6 µM and the Ratio [7] was 11. For the same compound, the inhibition of growth at 10 µM [8] was less than 30%, the inhibition of growth at 10 µM [9] was 98.5% and the RatioLC50 [10] was 11. The inhibition of growth at 10 µM [11] was 98.2%, the RatioLC50 [12] was 11 and the RatioLC50 [13] was 11. For the same compound, the Ratio [14] was 11, the RatioLC50 [15] was 11 and the Ratio [16] was 11. For the same compound, the RatioLC50 [17] was 11, the RatioLC50 [18] was 11 and the inhibition of growth at 10 µM [19] was 94.1%. The GI50 [20] was 1.4 µM, the LC50 [20] was greater than 100 µM and the TGI [20] was 5 µM. It also gave a GI50 [21] of 1.7 µM, a TGI [21] of 5.6 µM and a CC50 [21, 27] of 71.4 µM. For the same compound, the RatioGI50 [22] was 11, the RatioGI50 [23] was 11 and the Ratio [24] was 11. It also gave a RatioLC50 [25] of 11 and a RatioGI50 [26] of 11.
